Source: PubChem (several laboratories)
Only some compounds are listed: those with a hit (about 1.4% of all), similar ones and a draw of the others.
FXIa inh: blocks human coagulation factor XIa protease activity | purified FXIa, Boc-Glu-Ala-Arg-AMC fluorogenic substrate | inhibition, % at 5 µM | actives 0.14% (n = 220,000) | P03951;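 active = inhibition of at least 40%; inactive = inhibition below 40%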;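 note: fluorescence of freed AMC excited at 355 nm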
FXIIa inh: inhibitors of human coagulation factor XIIa | P00748 | purified FXIIa, Boc-QGR-AMC fluorogenic substrate, 2 h | inhibition, % at 5 µM | actives 0.3% (n = 220,000) | AID 800; in the data active = inhibition above about 40%
Target sequence (P00748 20-372 limits assumed): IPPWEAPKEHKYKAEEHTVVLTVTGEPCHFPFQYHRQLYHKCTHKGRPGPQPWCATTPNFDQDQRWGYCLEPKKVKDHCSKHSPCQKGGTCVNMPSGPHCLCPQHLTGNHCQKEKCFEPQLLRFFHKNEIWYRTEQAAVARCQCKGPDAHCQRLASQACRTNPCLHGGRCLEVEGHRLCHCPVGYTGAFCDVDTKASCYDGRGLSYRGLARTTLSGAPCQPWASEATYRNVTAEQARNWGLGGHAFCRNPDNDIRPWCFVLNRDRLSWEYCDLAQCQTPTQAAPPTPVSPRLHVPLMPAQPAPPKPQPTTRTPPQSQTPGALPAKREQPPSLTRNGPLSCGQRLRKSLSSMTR
Target sequence (P00748 373-615 limits assumed): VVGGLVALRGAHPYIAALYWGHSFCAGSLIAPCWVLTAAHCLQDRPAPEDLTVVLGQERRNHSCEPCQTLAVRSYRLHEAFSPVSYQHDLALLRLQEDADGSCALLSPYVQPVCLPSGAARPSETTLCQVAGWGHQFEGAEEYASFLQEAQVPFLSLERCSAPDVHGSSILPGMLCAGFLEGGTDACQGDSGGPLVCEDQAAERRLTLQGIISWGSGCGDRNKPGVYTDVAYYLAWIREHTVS
Rce1 inhib: inhibitors of yeast Ras-converting enzyme; calls only; actives 0.27% (n = 290,000); Q03530; AID 2563; yeast membranes, quenched prenylated peptide cleavage fluorescence;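 active = fall in fluorescence gain of 50% or more versus controls, with final raw signal at or below 3038400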
Fh CTSL1 inh: counter-screen for PFM18AAP inhibitors: inhibitors of F. hepatica cathepsin L1 | inhibition, % at 5.96 µM | recombinant F. hepatica cathepsin L1, Z-Leu-Arg-MCA fluorescence | AID 1906 | actives 0.49% (n = 300,000);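 active = inhibition above the mean of all tested compounds plus 3 SD, set per screening campaign, cut at about 17% in these data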
Thrombin inh: blocks human thrombin protease activity; AID 1046; alpha-thrombin, Boc-VPR-AMC fluorogenic substrate cleavage; P00734; actives 0.26% (n = 220,000); inhibition, % at 5 µM;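 active = inhibition at or above 40%; inactive = inhibition below 40%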
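Test system: human alpha-thrombin protein / Dosing: one concentration per compound, 5 µM, with 0.2% DMSO / Medium: pH 7.5 Tris-saline with Tween 20 / Benchmarks: no-compound enzyme wells and no-enzyme blanks / Read-out basis: percent inhibition of thrombin substrate cleavage / Timing: reaction at room temperature / Measured by: fluorescence, ex 355 nm, em 460 nm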
hK5 inh: kallikrein 5 (human) inhibition | actives 0.59% (n = 210,000) | recombinant hK5, fluorogenic AMC substrate cleavage | inhibition, % at 5 µM;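 active = inhibition of 40% or more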
Numbers stand for hits.

Fc1ccccc1N1CCN(Cc2nc(-c3ccc(Cl)cc3Cl)no2)CC1 was read as FXIa inh inactive, FXIIa inh inactive, Fh CTSL1 inh inactive, Thrombin inh inactive and hK5 inh 56.
`CCOc1ccc(NC(=O)C(C)O)c(NS(=O)(=O)c2ccc(CCNC(C)=O)cc2)c1` (stereo unspecified) gave FXIa inh inactive, FXIIa inh inactive, Rce1 inhib inactive, Fh CTSL1 inh inactive, Thrombin inh 104 and hK5 inh 79.
For CCCCOc1ccc(OCCSc2nc3ccccc3n2CC(=O)O)cc1 the results were Rce1 inhib inactive and Fh CTSL1 inh inactive.
For O=C(O)CCc1nc2cc(C(F)(F)F)ccc2n(Cc2ccccc2)c1=O the results were Rce1 inhib active and Fh CTSL1 inh inactive.
COC(=O)c1ccccc1NC(=O)CN(C)S(=O)(=O)c1ccc(OC)c(C)c1 was read as FXIa inh inactive, FXIIa inh inactive, Rce1 inhib inactive, Fh CTSL1 inh inactive, Thrombin inh inactive and hK5 inh 119.
Cc1ccc(-c2csc(NC(=O)CN3C(=O)CCC3=O)n2)cc1 was read as FXIa inh inactive, FXIIa inh inactive, Rce1 inhib inactive, Fh CTSL1 inh inactive, Thrombin inh inactive and hK5 inh inactive.
`O=C1CCc2cc(S(=O)(=O)Nc3cccc(F)c3)cc3c2N1CC3` gave Rce1 inhib inactive and Fh CTSL1 inh inactive.
For O=[N+]([O-])c1cc(Cl)ccc1-c1nc(-c2ccccc2)no1 the results were FXIa inh inactive, FXIIa inh inactive, Rce1 inhib inactive, Fh CTSL1 inh inactive, Thrombin inh inactive and hK5 inh 75.1.
COc1ccc(N2CCN(C(=O)C34CCC(C)(C(=O)C3)C4(C)C)CC2)cc1 (stereo unspecified) was read as FXIa inh inactive, FXIIa inh inactive, Rce1 inhib inactive, Fh CTSL1 inh inactive, Thrombin inh inactive and hK5 inh inactive.
Screening CNC(=O)[C@H](C)[C@@H]1C[C@@]1(C)[C@@H](NC(=O)OCc1ccccc1)c1ccccc1 returned FXIa inh inactive, FXIIa inh inactive, Rce1 inhib inactive, Fh CTSL1 inh 18.4, Thrombin inh inactive and hK5 inh inactive.
C=CCSc1nnc(-c2cc3c(-c4ccccc4)nn(C)c3s2)n1C was read as FXIa inh inactive, FXIIa inh inactive, Rce1 inhib inactive, Fh CTSL1 inh inactive, Thrombin inh inactive and hK5 inh 52.2.
`CSc1nc(-c2ccc(F)cc2)cc(=O)[nH]1` gave FXIa inh inactive, FXIIa inh inactive, Rce1 inhib inactive, Fh CTSL1 inh inactive, Thrombin inh inactive and hK5 inh inactive.
Screening Cc1cc(C)nc(Nc2ccc(N3CCCC3)cc2)n1 returned FXIa inh inactive, FXIIa inh inactive, Rce1 inhib inactive, Fh CTSL1 inh 17, Thrombin inh inactive and hK5 inh inactive.
`COC(=O)C1CN(S(=O)(=O)c2ccccc2)CCN1S(=O)(=O)c1ccccc1` (stereo unspecified) gave FXIa inh inactive, FXIIa inh inactive, Rce1 inhib inactive, Fh CTSL1 inh 58.4, Thrombin inh inactive and hK5 inh inactive.
For Cc1ccc(C(=O)NCC(=O)OC(C)C(=O)Nc2ccc(N3CCOCC3)cc2)s1 (stereo unspecified) the results were FXIa inh 43.8, FXIIa inh 82.5, Rce1 inhib inactive, Fh CTSL1 inh inactive, Thrombin inh inactive and hK5 inh 77.1.
`O=C(NCc1ccccc1)c1nc(-c2cccs2)no1` gave FXIa inh inactive, FXIIa inh inactive, Rce1 inhib inactive, Fh CTSL1 inh inactive, Thrombin inh 44 and hK5 inh inactive.
For O=c1[nH]c2ccc(Cl)cc2c(-c2ccccc2)c1CN1CCOCC1 the results were FXIa inh inactive, FXIIa inh inactive, Fh CTSL1 inh inactive, Thrombin inh inactive and hK5 inh inactive.
For Cc1ccc2sc(N(CCCN(C)C)C(=O)CCS(=O)(=O)c3ccccc3)nc2c1C the results were Rce1 inhib inactive and Fh CTSL1 inh 40.
`O=C(NCc1ccc2c(c1)OCO2)C1CCCCC1` gave Rce1 inhib inactive and Fh CTSL1 inh inactive.
CCN(CC)C(=O)c1ccc(NS(=O)(=O)c2ccccc2)cc1 was read as FXIa inh inactive, FXIIa inh inactive, Rce1 inhib inactive, Fh CTSL1 inh inactive, Thrombin inh inactive and hK5 inh inactive.
`COCCn1cc(C(=O)NCCN(C)C)c2c3ccccc3n(C)c2c1=O` gave Rce1 inhib active and Fh CTSL1 inh inactive.
Screening O=C1S/C(=C/c2ccc(N3CCOCC3)o2)C(=O)N1Cc1ccc(F)cc1 returned FXIa inh inactive, FXIIa inh inactive, Rce1 inhib inactive, Fh CTSL1 inh inactive, Thrombin inh inactive and hK5 inh inactive.
COc1ccc(CCN(C)C(=O)c2ccc(S(=O)(=O)Nc3ccccc3C)cc2)cc1OC was read as Rce1 inhib active and Fh CTSL1 inh inactive.
O=C(CC(Nc1ccc(F)cc1)C(=O)O)c1ccccc1 (stereo unspecified) was read as FXIa inh inactive, FXIIa inh inactive, Rce1 inhib inactive, Fh CTSL1 inh inactive, Thrombin inh inactive and hK5 inh 52.
Screening Cc1ccc(C(=O)CCc2ccc(N)cc2)cc1 returned Rce1 inhib inactive and Fh CTSL1 inh inactive.
For Cc1ccc2c(c1)NC(=O)C(CC(=O)NCCCN1CCCC1)O2 (stereo unspecified) the results were FXIa inh inactive, FXIIa inh inactive, Rce1 inhib inactive, Fh CTSL1 inh inactive, Thrombin inh inactive and hK5 inh inactive.
For COc1ccc(CC(=O)N2CCC(c3ccccc3)C2)cc1 (stereo unspecified) the results were FXIa inh inactive, FXIIa inh inactive, Rce1 inhib inactive, Fh CTSL1 inh inactive, Thrombin inh inactive and hK5 inh inactive.
CN(C)S(=O)(=O)c1cccc(NC(=O)Cn2cnc3ccccc3c2=O)c1 was read as FXIa inh inactive, FXIIa inh inactive, Rce1 inhib inactive, Fh CTSL1 inh inactive, Thrombin inh inactive and hK5 inh inactive.
CC1=Nc2ccc(C)cc2/C1=C/c1c(N)n2c(S(=O)(=O)C(C)C)nsc2nc1=O was read as FXIa inh inactive, FXIIa inh inactive, Rce1 inhib inactive, Thrombin inh inactive and hK5 inh inactive.
O=C(c1cccnc1)n1nc(-c2ccco2)nc1NCc1cccs1 was read as FXIa inh inactive, FXIIa inh inactive, Rce1 inhib inactive, Thrombin inh 96.8 and hK5 inh inactive.
Screening C=CCNc1ncnc2c1cnn2-c1ccc(C)cc1C returned FXIa inh inactive, FXIIa inh inactive, Rce1 inhib inactive, Fh CTSL1 inh inactive, Thrombin inh inactive and hK5 inh inactive.
For CCN(CC)c1cc(Cl)c2nonc2c1N the results were FXIa inh inactive, FXIIa inh inactive, Rce1 inhib inactive, Fh CTSL1 inh inactive, Thrombin inh inactive and hK5 inh inactive.
`O=C(CN1CCOCC1)Nc1cccc(S(=O)(=O)N2CCCCCC2)c1` gave FXIa inh inactive, FXIIa inh inactive, Rce1 inhib inactive, Fh CTSL1 inh inactive and hK5 inh inactive.
For CCn1c(SCc2ccc(C#N)cc2)nnc1-c1cccc(Cl)c1 the results were FXIa inh inactive, FXIIa inh inactive, Rce1 inhib inactive, Fh CTSL1 inh inactive, Thrombin inh inactive and hK5 inh inactive.
Cc1cccc(OC(=O)NCCOC(=O)N(O)c2ccc(Cl)cc2)c1 was read as FXIa inh inactive, FXIIa inh inactive, Rce1 inhib inactive, Fh CTSL1 inh 19, Thrombin inh inactive and hK5 inh inactive.
Screening Cc1ccc(/C=C/C(=O)NC2CCCCCCC2)o1 returned FXIa inh inactive, FXIIa inh inactive, Rce1 inhib inactive, Fh CTSL1 inh 74, Thrombin inh inactive and hK5 inh inactive.
